# According to ChEMBL document CHEMBL1135571, “Synthesis and optimization of a new family of type 3 17 beta-hydroxysteroid dehydrogenase inhibitors by parallel liquid-phase chemistry” (J Med Chem, 2002):
# “And” between values parts separate entries of the source, which are not always exact repeats. Identical values can stand only once.
# Legend:
# [1] = biological target: T1, 17-beta-hydroxysteroid dehydrogenase type 3 (Homo sapiens, UniProt P37058); assay: The ability to inhibit the Type-3 17-beta- hydroxysteroid dehydrogenase activity in transfected human embryonic kidney (HEK)-293 cells experiment 3; type: cell-based, HEK293
# T1 sequence (P37058 whole entry): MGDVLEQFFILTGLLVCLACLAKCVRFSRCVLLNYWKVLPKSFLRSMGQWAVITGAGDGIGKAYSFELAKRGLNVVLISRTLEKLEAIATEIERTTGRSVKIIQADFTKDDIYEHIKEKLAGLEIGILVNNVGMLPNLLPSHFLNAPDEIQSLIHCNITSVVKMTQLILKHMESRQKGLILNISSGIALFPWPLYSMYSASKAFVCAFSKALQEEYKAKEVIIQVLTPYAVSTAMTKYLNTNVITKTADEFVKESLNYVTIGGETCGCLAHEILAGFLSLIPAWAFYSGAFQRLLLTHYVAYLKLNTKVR
# Method in brief: (§1)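 Type 3 17β-HSD expressed by calcium phosphate transfection in HEK-293 cells. Cells sonicated in 50 mM sodium phosphate pH 7.4 with 20% glycerol and 1 mM EDTA, then spun at 10 000g for 1 h; the 100 000g microsomal pellet is the enzyme source. Assay at 37 °C in the same buffer with 5 mM NADPH and 0.05 μM [14C]Δ4-dione. Labeled testosterone formed is measured; […].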
# [2] = Proliferative activity against Shionogi(AR+) cells at 0.1 uM concentration; type: functional
# [3] = Proliferative activity against Shionogi(AR+) cells at 1 uM concentration; type: functional
# [4] = Proliferative activity against Shionogi (AR+) cells at 1 uM concentration; type: functional
# [5] = biological target: T1, 17-beta-hydroxysteroid dehydrogenase type 3; assay: Concentration to inhibit 50% activity of the Type-3 17-beta- hydroxysteroid dehydrogenase
# Method in brief: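 Microsomal fraction from HEK-293 cells transfected with type 3 17β-HSD, prepared by sonication and differential centrifugation (10 000g, then 100 000g) in 50 mM sodium phosphate pH 7.4, 20% glycerol, 1 mM EDTA. Incubated at 37 °C with 5 mM NADPH, 0.05 μM [14C]Δ4-dione and a range of inhibitor concentrations. Labeled testosterone formed is measured; IC50 is computed from the 50% inhibition point.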
# [6] = Proliferative activity against Shionogi (AR+) cells at 0.1 uM concentration; type: functional
# [7] = biological target: T1, 17-beta-hydroxysteroid dehydrogenase type 3; assay: Ability to inhibit the Type-3 17-beta- hydroxysteroid dehydrogenase activity transfected in human embryonic kidney (HEK)-293 cells experiment 3; type: cell-based, HEK293
# [8] = biological target: T1, 17-beta-hydroxysteroid dehydrogenase type 3; assay: Ability to inhibit the Type-3 17-beta- hydroxysteroid dehydrogenase activity transfected in human embryonic kidney (HEK)-293 cells experiment 2; type: cell-based, HEK293
# [9] = biological target: T1, 17-beta-hydroxysteroid dehydrogenase type 3; assay: The ability to inhibit the Type-3 17-beta- hydroxysteroid dehydrogenase activity in transfected human embryonic kidney (HEK)-293 cells experiment 2; type: cell-based, HEK293; method in brief: as §1
Structure (SMILES),inhibition at 0.1 µM [2] [%],inhibition at 1 µM [3] [%],inhibition at 1 µM [4] [%],IC50 [5],inhibition at 0.1 µM [6] [%],also measured
C[C@]12CC[C@](O)(Cc3ccccc3)CC1CC[C@@H]1[C@@H]2CC[C@]2(C)C(=O)CC[C@@H]12 (stereo partly drawn),27,100,–,–,–,IC50 [1]: 98 nM
C[C@]12CC[C@](O)(CN(CC3CCCCC3)C(=O)C3CC3)CC1CC[C@@H]1[C@@H]2CC[C@]2(C)C(=O)CC[C@@H]12 (stereo partly drawn),–,–,0,85 nM,1,–
C[C@]12CC[C@@H](O)C[C@H]1CC[C@@H]1[C@@H]2CC[C@]2(C)C(=O)CC[C@@H]12 [ETIOCHOLANOLONE],14,2,–,–,–,IC50 [1]: 182 nM
C[C@]12CCC(=O)C=C1CC[C@@H]1[C@@H]2CC[C@]2(C)C(=O)CC[C@@H]12 [ANDROSTENEDIONE],–,–,–,–,–,IC50 [7]: 489 nM; IC50 [8]: 650 nM
C[C@]12CC[C@@]3(CC1CC[C@@H]1[C@@H]2CC[C@]2(C)C(=O)CC[C@@H]12)CN(CC(CN1CCOCC1)OC(=O)CCC1CCCC1)C(=O)O3 (stereo partly drawn),4,6,–,74 nM,–,–
CCCC(=O)N(CC1C2CC3CC(C2)CC1C3)C[C@@]1(O)CC[C@@]2(C)C(CC[C@@H]3[C@@H]2CC[C@]2(C)C(=O)CC[C@@H]32)C1 (stereo partly drawn),–,–,96,35 nM and 57 nM,7,–
CCCCCCCCN(C[C@@]1(O)CC[C@@]2(C)C(CC[C@@H]3[C@@H]2CC[C@]2(C)C(=O)CC[C@@H]32)C1)C(=O)C1CC1 (stereo partly drawn),–,–,0,–,0,IC50 [9]: 57 nM
CCCCN(CC1C2CC3CC(C2)CC1C3)C[C@@]1(O)CC[C@@]2(C)C(CC[C@@H]3[C@@H]2CC[C@]2(C)C(=O)CC[C@@H]32)C1 (stereo partly drawn),3,7,–,80 nM,–,–
